Results published in ChEMBL document CHEMBL4425193 (Bioorg Med Chem, 2016).
Active and inactive are the calls of the source. The rule behind the calls is not given here. Positions of bridges follow the written chain, without caps; N, C: chain ends. Non-standard residues stand in square brackets, D forms with d. Residues, ends and D or L forms follow the SMILES beside them. Chains are numbered I, II in the order given. ξ: configuration not given here. Gly(N-piperonyl) = O=C(O)CNCc1ccc2c(c1)OCO2; N(4-MeOBn)Gly = COc1ccc(CNCC(=O)O)cc1; Nrpe = C[C@@H](NCC(=O)O)c1ccccc1; Nlys = NCCCCNCC(=O)O; ξK = NCCCCC(N)C(=O)O

How the values were obtained:
HCC4017 [1] = assay: Cytotoxicity against human HCC4017 cells at 0.1 to 100 uM after 1 day by MTS assay; type: functional, cell-based
In short: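 HCC4017 lung cancer cells were seeded in clear-bottom 96-well plates. On day 2 they were exposed to compound in RPMI with 10% FBS containing 3% BSA, at eight graded concentrations from 0.1 μM to 100 μM, each in triplicate. On day 3 MTS reagent was added and absorbance was read at 490 nm.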

[2] = Displacement of FITC-labeled PPS1D1 from lipid phosphatidylserine assessed as remaining fluorescence at 1 uM incubated for 1 hr by ELISA-like competitive binding assay
In short: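 Lipid PS in hexane (10 μg/ml) was coated into wells and dried at room temperature. Wells were blocked with 1% BSA/PBS for 1 h, then saturated with 200 nM FITC-PPS1D1 in blocking buffer for 1 h at room temperature and washed. Competitor at 1 μM was added for 1 h. After PBS washes, remaining fluorescence was read at 520 nm.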

HCC4017 [3] = assay: Cytotoxicity against human HCC4017 cells at 30 uM after 1 day by MTS assay; type: functional, cell-based
In short: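 HCC4017 cells were plated in 96-well format. On the second day compound was added in RPMI/10% FBS with 3% BSA, and each concentration was run in triplicate. MTS reagent was added on day 3 and absorbance was read at 490 nm. The absorbance values at the 30 μM treatment were taken for this readout.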

HCC4017 [4] = assay: Cytotoxicity against human HCC4017 cells at 30 uM after 1 day by MTS assay
HCC4017 [5] = assay: Cytotoxicity against human HCC4017 cells after 1 day by MTS assay; type: functional, cell-based; conditions: HCC4017, 24 h
NCI-H460 = assay: Cytotoxicity against human H460 cells after 1 day by MTS assay; type: functional, cell-based; conditions: NCI-H460, 24 h

| SMILES | Activity (HCC4017 [1]) | inhibition [2] | Activity (HCC4017 [3]) | Activity (HCC4017 [4]) | IC50 (HCC4017 [5]) [µM] | IC50 (NCI-H460) [µM] |
| --- | --- | --- | --- | --- | --- | --- |
| CSCC[C@H](NC(=O)[C@@H](CCCCN)NC(=O)[C@@H](N)CCCCN)C(=O)NCCCCC(NC(=O)[C@H](CCSC)NC(=O)[C@@H](CCCCN)NC(=O)[C@@H](N)CCCCN)C(N)=O (stereo partly drawn) | inactive | inactive |  |  |  |  |
| COc1ccc(CN(CC(=O)N(CCCCN)CC(=O)N[C@@H](CCCCN)C(=O)N[C@H](CCCCN)C(=O)N[C@@H](C)C(=O)NCCCCC(NC(=O)[C@H](C)NC(=O)[C@@H](CCCCN)NC(=O)[C@H](CCCCN)NC(=O)CN(CCCCN)C(=O)CN(Cc2ccc(OC)cc2)C(=O)CN(C(=O)CN(Cc2ccc3c(c2)OCO3)C(=O)CN[C@H](C)c2ccccc2)[C@H](C)c2ccccc2)C(N)=O)C(=O)CN(C(=O)CN(Cc2ccc3c(c2)OCO3)C(=O)CN[C@H](C)c2ccccc2)[C@H](C)c2ccccc2)cc1 (stereo partly drawn) |  |  | Active | Active |  |  |
| COc1ccc(CN(CC(=O)N(CCCCN)CC(=O)N[C@@H](CCCCN)C(=O)N[C@H](CCCCN)C(=O)N[C@@H](CCSC)C(=O)NCCCCC(NC(=O)[C@H](CCSC)NC(=O)[C@@H](CCCCN)NC(=O)[C@H](CCCCN)NC(=O)CN(CCCCN)C(=O)CN(Cc2ccc(OC)cc2)C(=O)CN(C(=O)CNCc2ccc3c(c2)OCO3)[C@H](C)c2ccccc2)C(N)=O)C(=O)CN(C(=O)CNCc2ccc3c(c2)OCO3)[C@H](C)c2ccccc2)cc1 (stereo partly drawn) | inactive | inactive |  |  |  |  |
| C=CCNCC(=O)N(CCOC)CC(=O)N(CC=C)CC(=O)N(CCOC)CC(=O)N(CC=C)CC(=O)NCC(=O)N[C@H](CCCCN)C(=O)N[C@@H](CCSC)C(=O)NCCCCC(NC(=O)[C@H](CCSC)NC(=O)[C@@H](CCCCN)NC(=O)CNC(=O)CN(CC=C)C(=O)CN(CCOC)C(=O)CN(CC=C)C(=O)CN(CCOC)C(=O)CNCC=C)C(N)=O (stereo partly drawn) | inactive | inactive | inactive | inactive |  |  |
| COc1ccc(CN(CC(=O)N(CCCCN)CC(=O)N[C@@H](CCCCN)C(=O)N[C@@H](C)C(=O)N[C@@H](CCSC)C(=O)NCCCCC(NC(=O)[C@H](CCSC)NC(=O)[C@H](C)NC(=O)[C@H](CCCCN)NC(=O)CN(CCCCN)C(=O)CN(Cc2ccc(OC)cc2)C(=O)CN(C(=O)CN(Cc2ccc3c(c2)OCO3)C(=O)CN[C@H](C)c2ccccc2)[C@H](C)c2ccccc2)C(N)=O)C(=O)CN(C(=O)CN(Cc2ccc3c(c2)OCO3)C(=O)CN[C@H](C)c2ccccc2)[C@H](C)c2ccccc2)cc1 (stereo partly drawn) (I: H-[Nrpe][Gly(N-piperonyl)][Nrpe][N(4-MeOBn)Gly][Nlys]KAM[ξK]-NH2 / II: H-[Nrpe][Gly(N-piperonyl)][Nrpe][N(4-MeOBn)Gly][Nlys]KAM; amide I:9-II:C) |  | inactive | inactive | inactive |  |  |
| COc1ccc(CNCC(=O)N(CCCCN)CC(=O)N[C@@H](CCCCN)C(=O)N[C@H](CCCCN)C(=O)N[C@@H](CCSC)C(=O)NCCCCC(NC(=O)[C@H](CCSC)NC(=O)[C@@H](CCCCN)NC(=O)[C@H](CCCCN)NC(=O)CN(CCCCN)C(=O)CNCc2ccc(OC)cc2)C(N)=O)cc1 (stereo partly drawn) | inactive | inactive |  |  |  |  |
| COc1ccc(CN(CC(=O)N(CCCCN)CC(=O)N[C@@H](CCCCN)C(=O)N[C@H](CCCCN)C(=O)N[C@@H](CCSC)C(=O)NCCCCC(NC(=O)[C@H](CCSC)NC(=O)[C@@H](CCCCN)NC(=O)[C@H](CCCCN)NC(=O)CN(CCCCN)C(=O)CN(Cc2ccc(OC)cc2)C(=O)CN[C@H](C)c2ccccc2)C(N)=O)C(=O)CN[C@H](C)c2ccccc2)cc1 (stereo partly drawn) | inactive | inactive |  |  |  |  |
| COCCN(CC(=O)N[C@@H](CCCCN)C(=O)N[C@H](CCCCN)C(=O)N[C@@H](CCSC)C(=O)NCCCCC(NC(=O)[C@H](CCSC)NC(=O)[C@@H](CCCCN)NC(=O)[C@H](CCCCN)NC(=O)CN(CCOC)C(=O)CN(Cc1ccc(OC)cc1)C(=O)CN(C(=O)CN(Cc1ccc2c(c1)OCO2)C(=O)CN[C@H](C)c1ccccc1)[C@H](C)c1ccccc1)C(N)=O)C(=O)CN(Cc1ccc(OC)cc1)C(=O)CN(C(=O)CN(Cc1ccc2c(c1)OCO2)C(=O)CN[C@H](C)c1ccccc1)[C@H](C)c1ccccc1 (stereo partly drawn) | Active |  |  |  |  |  |
| CSCC[C@H](NC(=O)[C@@H](CCCCN)NC(=O)[C@H](CCCCN)NC(=O)CNCCCCN)C(=O)NCCCCC(NC(=O)[C@H](CCSC)NC(=O)[C@@H](CCCCN)NC(=O)[C@H](CCCCN)NC(=O)CNCCCCN)C(N)=O (stereo partly drawn) | inactive | inactive |  |  |  |  |
| COc1ccc(CN(CC(=O)N(CCCCN)CC(=O)N[C@@H](CCCCN)C(=O)N[C@H](CCCCN)C(=O)N[C@@H](CCSC)C(=O)NCCCCC(NC(=O)[C@H](CCSC)NC(=O)[C@@H](CCCCN)NC(=O)[C@H](CCCCN)NC(=O)CN(CCCCN)C(=O)CN(Cc2ccc(OC)cc2)C(=O)CN(C)C(=O)CN(Cc2ccc3c(c2)OCO3)C(=O)CN[C@H](C)c2ccccc2)C(N)=O)C(=O)CN(C)C(=O)CN(Cc2ccc3c(c2)OCO3)C(=O)CN[C@H](C)c2ccccc2)cc1 (stereo partly drawn) |  | inactive | inactive | inactive |  |  |
| C=CCN(CC(=O)N[C@@H](CCCCN)C(=O)N[C@H](CCCCN)C(=O)N[C@@H](CCSC)C(=O)NCCCCC(NC(=O)[C@H](CCSC)NC(=O)[C@@H](CCCCN)NC(=O)[C@H](CCCCN)NC(=O)CN(CC=C)C(=O)CN(Cc1ccc(OC)cc1)C(=O)CN(C(=O)CN(Cc1ccc2c(c1)OCO2)C(=O)CN[C@H](C)c1ccccc1)[C@H](C)c1ccccc1)C(N)=O)C(=O)CN(Cc1ccc(OC)cc1)C(=O)CN(C(=O)CN(Cc1ccc2c(c1)OCO2)C(=O)CN[C@H](C)c1ccccc1)[C@H](C)c1ccccc1 (stereo partly drawn) | Active |  |  |  |  |  |
| CSCC[C@H](NC(=O)[C@@H](CCCCN)NC(=O)[C@H](CCCCN)NC(=O)CN(CCCCN)C(=O)CN(C)C(=O)CN(C(=O)CN(Cc1ccc2c(c1)OCO2)C(=O)CN[C@H](C)c1ccccc1)[C@H](C)c1ccccc1)C(=O)NCCCCC(NC(=O)[C@H](CCSC)NC(=O)[C@@H](CCCCN)NC(=O)[C@H](CCCCN)NC(=O)CN(CCCCN)C(=O)CN(C)C(=O)CN(C(=O)CN(Cc1ccc2c(c1)OCO2)C(=O)CN[C@H](C)c1ccccc1)[C@H](C)c1ccccc1)C(N)=O (stereo partly drawn) |  | inactive | inactive | inactive |  |  |
| COc1ccc(CN(CC(=O)N(CCCCN)CC(=O)N[C@@H](CCCCN)C(=O)N[C@H](CCCCN)C(=O)N[C@@H](CCSC)C(=O)NCCCCC(NC(=O)[C@H](CCSC)NC(=O)[C@@H](CCCCN)NC(=O)[C@H](CCCCN)NC(=O)CN(CCCCN)C(=O)CN(Cc2ccc(OC)cc2)C(=O)CN(C(=O)CN(Cc2ccc3c(c2)OCO3)C(=O)CN[C@H](C)c2ccccc2)[C@H](C)c2ccccc2)C(N)=O)C(=O)CN(C(=O)CN(Cc2ccc3c(c2)OCO3)C(=O)CN[C@H](C)c2ccccc2)[C@H](C)c2ccccc2)cc1 (stereo partly drawn) | Active | Active | Active | Active | 5 to 10 | 5 to 10 |
